In assay [1] the test system is Plasmodium falciparum. In words: Antiplasmodial activity against Plasmodium falciparum assessed as inhibition of parasite LDH activity after 72 hrs. It counts as functional, organism-based. Summed up: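 P. falciparum ItG grown in O+ human erythrocytes in RPMI-1640 with 10% human serum and 50 µM hypoxanthine. DMSO stocks (10 mg/mL) diluted two-fold serially; culture at 2% hematocrit and 2% parasitemia incubated 72 h at 37 °C under 95% N₂/3% CO₂/2% O₂. pLDH assay read at 595 nm after 1 h; IC50 by non-linear regression, mean ± SEM, n = 4; chloroquine positive control.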

Assay [2] concerns CHO. In words: Cytotoxicity against CHO cells after 48 hrs by MTT assay. It is filed as cell-based. To be noted: Cricetulus griseus. In a few lines: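 CHO cells grown in RPMI-1640 with 10% fetal calf serum, 25 mM HEPES and gentamicin, to 50% confluency, then given two-fold gradients from 10 mg/mL DMSO stocks; DMSO-only control. After 48 h, MTT (10 mg/mL) was added for 30 min, then DMSO; absorbance read at 650 nm. IC50 by non-linear regression of sigmoidal dose-response curves; four determinations, mean ± SEM.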

The nature of assay [3]: Ratio of IC50 for CHO cells to IC50 for Plasmodium falciparum.
The subject of assay [4] is Plasmodium falciparum. In words: Antiplasmodial activity against Plasmodium falciparum 3D7 assessed as reduction in parasitemia at 40 nM measured between day 1 and day 2 relative to control. It counts as functional, organism-based. Summed up:
(§1)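 P. falciparum 3D7 cultures synchronized at mature stage on Percoll one day before the start. Set to 1% hematocrit and 2% parasitemia, treated with 40 nM or 83 nM compound, and sampled every 24 h for 4 days. Parasitemia counted on Giemsa-stained smears. Controls: uninfected RBCs, untreated cultures, sulfated β-cyclodextrin sodium salt and chloroquine.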

Assay [5] relates to Plasmodium falciparum. In words: Antiplasmodial activity against Plasmodium falciparum 3D7 assessed as reduction in parasitemia at 83 nM measured between day 1 and day 2 relative to control. It counts as functional, organism-based. Summed up:
as §1

Assay [6] relates to Plasmodium falciparum. In words: Antiplasmodial activity against Plasmodium falciparum assessed as inhibition of merozoite invasion of RBCs at 20 uM after 48 hrs by SYBR green 1 fluorescence-based flow cytometry. It is filed as functional, organism-based. Summed up:
(§2)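 Sorbitol-synchronized ring-stage P. falciparum set to 5% parasitemia and 0.5% hematocrit, then treated for 48 h. An equal volume of RPMI-1640 with 0.2 µL/mL stock SYBR-Green was added for 1 h in the dark before flow cytometry (~200,000 events). Quadrant counts of parasitized, non-parasitized and small DNA-containing events were taken relative to total erythrocytes.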

Assay [7] concerns Plasmodium berghei. In words: Antiplasmodial activity against Plasmodium berghei infected in BALB/c mouse assessed as delay in onset of parasitemia at 75 ug/day infused once daily for 3 days by Giemsa staining relative to control. It counts as functional, organism-based. In a few lines: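 Female Balb/c mice, 6–8 weeks old, infected with 10⁶ P. berghei on Day 0 and followed by Giemsa-stained blood films until parasites appeared. Then infused once daily for three days with 0.5 mL RPMI-1640 or compound in RPMI-1640; vehicle control 1% (v/v) DMSO in RPMI-1640; chloroquine 15 mg/kg/day as positive control. Parasitemia by Giemsa films; five mice per group.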

The test system of assay [8] is Plasmodium falciparum. In words: Antiplasmodial activity against Plasmodium falciparum assessed as inhibition of parasite adherence to RBCs at 20 uM after 48 hrs by microscopic analysis. It counts as functional, organism-based.
Assay [9] concerns Plasmodium berghei. In words: Antiplasmodial activity against Plasmodium berghei infected in BALB/c mouse assessed as delay in onset of parasitemia infused once daily for 3 days by Giemsa staining relative to control.
The test system of assay [10] is Plasmodium berghei. In words: Antiplasmodial activity against Plasmodium berghei infected in BALB/c mouse assessed as reduction in parasitemia at 15 mg/kg infused once daily for 4 days measured after 4 days by YOYO-1 staining based flow cytometry relative to control. More on the design: scale not given: the % may be the effect or the level left. For orientation: Flow cytometry measures light scatter and fluorescence of single cells or particles in a stream.

In assay [11] the test system is Plasmodium falciparum. In words: Antiplasmodial activity against Plasmodium falciparum 3D7 assessed as reduction in parasitemia measured between day 1 and day 2 relative to control. It counts as functional, organism-based. In a few lines:
as §1

The test system of assay [12] is Plasmodium falciparum. In words: Antiplasmodial activity against Plasmodium falciparum assessed as inhibition of merozoite invasion of RBCs at 1 uM after 48 hrs by SYBR green 1 fluorescence-based flow cytometry. It counts as functional, organism-based. Summed up: as §2

Activity calls are given as the source filed them. The rule behind the calls is not given here.

One may read the IC50 as the concentration that gives 50% inhibition. As for `C[n+]1cnn(CCCCCCCCCCCCn2c[n+](C)cn2)c1.[I-].[I-]`, the IC50 in [1] was 0.008 µM; in assay [2] it was 52 µM. Moreover, in assay [3], the “Ratio IC50” value is given as 6500. Besides, the outcome in assay [4] was inactive. In addition, the result in assay [5] and in [7] was Active. Moreover, in [6], the inhibition result was “inactive”. In [8], the inhibition entry was “Active”. In addition, the Activity turned out to be 50% in assay [9] and 75% in [10].
Regarding `CCN(CC)CCCC(C)Nc1ccnc2cc(Cl)ccc12` (configuration not stated), the outcome in [11] was Active. For the same molecule, in assay [12], the inhibition entry was “Active”.

Values taken from ChEMBL document CHEMBL1921730, “The anti-malarial activity of bivalent imidazolium salts” (Bioorg Med Chem, 2011).
